{"data": "Published values gathered from unrelated publications", "effect on": "cell growth or viability", "note": "Protocols differ between the studies behind these lines."}
{"SMILES": "C=CC(=O)c1cccnc1Nc1cc(C(F)(F)F)ccc1OCc1ccccc1", "cell line": "NCI-H23", "method": "SRB", "time": "48 h", "measurement": "GI50", "result": "16.5 µM"}
{"SMILES": "COc1cc2nc(N3CCN(C(=O)c4ccco4)CC3)nc(N)c2cc1OC", "cell line": "C6661", "method": "MTT", "time": "48 h", "measurement": "IC50", "result": "27.4 µM"}
{"SMILES": "Cc1noc2c1-c1ccccc1C(c1ccc(Cl)cc1)=N[C@H]2CC(N)=O", "cell line": "MOLM-13", "method": "ATP luminescence", "time": "72 h", "measurement": "IC50", "result": "0.474 µM"}
{"SMILES": "O=C(O)c1cccnc1Nc1cccc(C(F)(F)F)c1", "cell line": "NCI-H23", "method": "SRB", "time": "48 h", "measurement": "GI50", "result": "> 30 µM"}
{"SMILES": "CNC(=O)c1cc(Oc2ccc(NC(=O)Nc3ccc(Cl)c(C(F)(F)F)c3)cc2)ccn1", "cell line": "NCI-H23", "method": "MTT", "time": "72 h", "measurement": "IC50", "result": "4.25 µM"}
{"SMILES": "C=CC(=O)c1cccnc1Nc1cc(C(F)(F)F)ccc1OC", "cell line": "NCI-H23", "method": "SRB", "time": "48 h", "measurement": "GI50", "result": "6.67 µM"}
{"SMILES": "C=CC(=O)N1CCN(c2nc(=O)n(-c3c(C)ccnc3C(C)C)c3nc(-c4c(O)cccc4F)c(F)cc23)[C@@H](C)C1", "cell line": "SW1573", "method": "ATP luminescence", "measurement": "IC50", "result": "> 10 µM"}
{"SMILES": "Cc1c(C(=O)O)ccc2c3n(nc12)[C@@H]1[C@H](C3)N(CC2CC2)[C@@]2(C(=O)Nc3cc(Cl)ccc32)[C@H]1c1cccc(Cl)c1F", "cell line": "Rh18", "measurement": "GI50", "result": "0.00023 µM"}
{"SMILES": "C=CC(=O)NC1CCN(c2ncc3ncnc(Nc4ccc(Oc5ccc6c(c5)ncn6C)c(C)c4)c3n2)CC1", "cell line": "SNU-601", "measurement": "EC50", "result": "0.00422 µM"}
{"SMILES": "Cc1cc(/C=C/C#N)cc(C)c1Nc1ccnc(Nc2ccc(C#N)cc2)n1", "cell line": "C6661", "method": "MTT", "time": "48 h", "measurement": "IC50", "result": "4.67 µM"}
{"SMILES": "O=C(NO)c1ccc(CNc2nc3cccc(-c4ccc5c(c4)OCO5)n3n2)cc1", "cell line": "NCI-H23", "method": "SRB", "measurement": "GI50", "result": "0.66 µM"}
{"SMILES": "C[C@@H]1CC2=C(CN1Cc1cccc(C#N)c1)C(=O)N(Cc1ccc(Br)cc1)C1=NCCN12", "cell line": "MOLM-13", "method": "MTS", "measurement": "IC50", "result": "0.00793 µM"}
